ChEMBL document CHEMBL2062460, “Disubstituted thiourea derivatives and their activity on CNS: synthesis and biological evaluation” (Eur J Med Chem, 2012)
≈ marks a conversion by molar mass, not a printed value. Calls of active or inactive are those of the source. No cut-off for these calls is given here.

Experiments:
[1] = test system: Staphylococcus epidermidis; assay: Antibacterial activity against Staphylococcus epidermidis ATCC 12228 at 400 ug/disc after 18 hrs by disc diffusion method; assay type: functional; conditions: ATCC 12228, 18 h, read-out: DIZ
Method in brief: (§1)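 Disc diffusion per CLSI on Mueller–Hinton II agar; 9 mm paper discs loaded from methanol or DMSO solutions to 400 µg per disc, dried; growth inhibition zone diameter read after 18 h at 35 °C.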

[2] = test system: Staphylococcus aureus; assay: Antibacterial activity against Staphylococcus aureus NCTC 4163 at 400 ug/disc after 18 hrs by disc diffusion method; assay type: functional; conditions: NCTC 4163, 18 h, read-out: DIZ; method in brief: as §1
[3] = test system: Staphylococcus aureus; assay: Antibacterial activity against Staphylococcus aureus ATCC 6538 at 400 ug/disc after 18 hrs by disc diffusion method; assay type: functional; conditions: ATCC 6538, 18 h, read-out: DIZ; method in brief: as §1
[4] = test system: Bacillus cereus; assay: Antibacterial activity against Bacillus cereus ATCC 11778 at 400 ug/disc after 18 hrs by disc diffusion method; assay type: functional; conditions: ATCC 11778, 18 h, read-out: DIZ; method in brief: as §1
[5] = test system: Escherichia coli; assay: Antibacterial activity against Escherichia coli ATCC 10538 at 400 ug/disc after 18 hrs by disc diffusion method; assay type: functional, organism-based; method in brief: as §1
[6] = test system: Escherichia coli; assay: Antibacterial activity against Escherichia coli ATCC 25922 at 400 ug/disc after 18 hrs by disc diffusion method; assay type: functional, organism-based; method in brief: as §1
[7] = test system: Pseudomonas aeruginosa; assay: Antibacterial activity against Pseudomonas aeruginosa ATCC 15442 at 400 ug/disc after 18 hrs by disc diffusion method; assay type: functional, organism-based; method in brief: as §1
[8] = test system: Pseudomonas aeruginosa; assay: Antibacterial activity against Pseudomonas aeruginosa NCTC 6749 at 400 ug/disc after 18 hrs by disc diffusion method; assay type: functional, organism-based; method in brief: as §1
[9] = test system: Pseudomonas aeruginosa; assay: Antibacterial activity against Pseudomonas aeruginosa ATCC 27853 at 400 ug/disc after 18 hrs by disc diffusion method; assay type: functional, organism-based; method in brief: as §1
[10] = test system: Candida albicans; assay: Antifungal activity against Candida albicans ATCC 10231 at 400 ug/disc after 18 hrs by disc diffusion method; assay type: functional, organism-based
Method in brief: (§2)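 Yeasts tested by disc diffusion (CLSI) on RPMI agar with 2% glucose; 9 mm paper discs bearing 400 µg compound from methanol or DMSO solution; inhibition zone diameter read after 18 h at 35 °C.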

[11] = test system: Candida albicans; assay: Antifungal activity against Candida albicans ATCC 90028 at 400 ug/disc after 18 hrs by disc diffusion method; assay type: functional, organism-based; method in brief: as §2
[12] = test system: Candida parapsilosis; assay: Antifungal activity against Candida parapsilosis ATCC 22019 at 400 ug/disc after 18 hrs by disc diffusion method; assay type: functional, organism-based; method in brief: as §2
[13] = test system: Staphylococcus aureus; assay: Antibacterial activity against Staphylococcus aureus ATCC 25923 after 18 hrs by twofold serial agar dilution technique; assay type: functional; conditions: ATCC 25923, 18 h
Method in brief: (§3)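 Twofold serial agar dilution on Mueller–Hinton II agar, following CLSI guidelines. Compounds were dissolved in methanol or DMSO and tested at final agar concentrations of 3.125–400 µg/mL. Final inoculum was 10^4 CFU/mL.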

[14] = test system: Staphylococcus aureus; assay: Antibacterial activity against Staphylococcus aureus ATCC 29213 after 18 hrs by twofold serial agar dilution technique; assay type: functional; conditions: ATCC 29213, 18 h; method in brief: as §3
[15] = test system: Staphylococcus epidermidis; assay: Antibacterial activity against Staphylococcus epidermidis ATCC 12228 after 18 hrs by twofold serial agar dilution technique; assay type: functional; conditions: ATCC 12228, 18 h; method in brief: as §3
[16] = test system: Bacillus subtilis; assay: Antibacterial activity against Bacillus subtilis ATCC 6633 after 18 hrs by twofold serial agar dilution technique; assay type: functional; conditions: ATCC 6633, 18 h
[17] = test system: Enterococcus hirae; assay: Antibacterial activity against Enterococcus hirae ATCC 10541 after 18 hrs by twofold serial agar dilution technique; assay type: functional; conditions: ATCC 10541, 18 h
[18] = test system: Micrococcus luteus; assay: Antibacterial activity against Micrococcus luteus ATCC 9341 after 18 hrs by twofold serial agar dilution technique; assay type: functional; conditions: ATCC 9341, 18 h
[19] = test system: Staphylococcus aureus; assay: Antibacterial activity against methicillin-susceptible Staphylococcus aureus clinical isolate 261/08 after 18 hrs by twofold serial agar dilution technique; assay type: functional; conditions: clinical isolate 261/08, 18 h
Method in brief: (§4)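 Clinical isolates came from patients in Warsaw Medical University Hospitals and were classed as methicillin-susceptible or -resistant. MIC was determined by twofold serial agar dilution on Mueller–Hinton II agar (CLSI), 3.125–400 µg/mL in agar, with compounds in methanol or DMSO. Inoculum was 10^4 CFU/mL and plates were read after 18 h at 35 °C.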

[20] = test system: Staphylococcus aureus; assay: Antibacterial activity against methicillin-susceptible Staphylococcus aureus clinical isolate 267/08 after 18 hrs by twofold serial agar dilution technique; assay type: functional; conditions: clinical isolate 267/08, 18 h; method in brief: as §4
[21] = test system: Staphylococcus aureus; assay: Antibacterial activity against methicillin-susceptible Staphylococcus aureus clinical isolate 268/08 after 18 hrs by twofold serial agar dilution technique; assay type: functional; conditions: clinical isolate 268/08, 18 h; method in brief: as §4
[22] = test system: Staphylococcus aureus; assay: Antibacterial activity against methicillin-susceptible Staphylococcus aureus clinical isolate 269/08 after 18 hrs by twofold serial agar dilution technique; assay type: functional; conditions: clinical isolate 269/08, 18 h; method in brief: as §4
[23] = test system: Staphylococcus aureus; assay: Antibacterial activity against methicillin-susceptible Staphylococcus aureus clinical isolate 339/09 after 18 hrs by twofold serial agar dilution technique; assay type: functional; conditions: clinical isolate 339/09, 18 h; method in brief: as §4
[24] = test system: Staphylococcus aureus; assay: Antibacterial activity against methicillin-susceptible Staphylococcus aureus clinical isolate 369/09 after 18 hrs by twofold serial agar dilution technique; assay type: functional; conditions: clinical isolate 369/09, 18 h; method in brief: as §4
[25] = test system: Staphylococcus aureus; assay: Antibacterial activity against methicillin-susceptible Staphylococcus aureus clinical isolate 372/09 after 18 hrs by twofold serial agar dilution technique; assay type: functional; conditions: clinical isolate 372/09, 18 h; method in brief: as §4
[26] = test system: Staphylococcus aureus; assay: Antibacterial activity against methicillin-resistant Staphylococcus aureus clinical isolate 275/08 after 18 hrs by twofold serial agar dilution technique; assay type: functional; conditions: clinical isolate 275/08, 18 h; method in brief: as §4
[27] = test system: Staphylococcus aureus; assay: Antibacterial activity against methicillin-resistant Staphylococcus aureus clinical isolate 277/08 after 18 hrs by twofold serial agar dilution technique; assay type: functional; conditions: clinical isolate 277/08, 18 h; method in brief: as §4
[28] = test system: Staphylococcus aureus; assay: Antibacterial activity against methicillin-resistant Staphylococcus aureus clinical isolate 306/08 after 18 hrs by twofold serial agar dilution technique; assay type: functional; conditions: clinical isolate 306/08, 18 h; method in brief: as §4
[29] = test system: Staphylococcus aureus; assay: Antibacterial activity against methicillin-resistant Staphylococcus aureus clinical isolate 307/08 after 18 hrs by twofold serial agar dilution technique; assay type: functional; conditions: clinical isolate 307/08, 18 h; method in brief: as §4
[30] = test system: Staphylococcus aureus; assay: Antibacterial activity against methicillin-resistant Staphylococcus aureus clinical isolate 309/08 after 18 hrs by twofold serial agar dilution technique; assay type: functional; conditions: clinical isolate 309/08, 18 h; method in brief: as §4
[31] = test system: Staphylococcus aureus; assay: Antibacterial activity against methicillin-resistant Staphylococcus aureus clinical isolate 329/08 after 18 hrs by twofold serial agar dilution technique; assay type: functional; conditions: clinical isolate 329/08, 18 h; method in brief: as §4
[32] = test system: Staphylococcus aureus; assay: Antibacterial activity against methicillin-resistant Staphylococcus aureus clinical isolate 356/09 after 18 hrs by twofold serial agar dilution technique; assay type: functional; conditions: clinical isolate 356/09, 18 h; method in brief: as §4
[33] = test system: Staphylococcus epidermidis; assay: Antibacterial activity against methicillin-resistant Staphylococcus epidermidis clinical isolate 311/08 after 18 hrs by twofold serial agar dilution technique; assay type: functional; conditions: clinical isolate 311/08, 18 h; method in brief: as §4
[34] = test system: Staphylococcus epidermidis; assay: Antibacterial activity against methicillin-resistant Staphylococcus epidermidis clinical isolate 317/08 after 18 hrs by twofold serial agar dilution technique; assay type: functional; conditions: clinical isolate 317/08, 18 h; method in brief: as §4
[35] = test system: Staphylococcus epidermidis; assay: Antibacterial activity against methicillin-resistant Staphylococcus epidermidis clinical isolate 340/09 after 18 hrs by twofold serial agar dilution technique; assay type: functional; conditions: clinical isolate 340/09, 18 h; method in brief: as §4
[36] = test system: Staphylococcus epidermidis; assay: Antibacterial activity against methicillin-resistant Staphylococcus epidermidis clinical isolate 343/09 after 18 hrs by twofold serial agar dilution technique; assay type: functional; conditions: clinical isolate 343/09, 18 h; method in brief: as §4
[37] = test system: Staphylococcus epidermidis; assay: Antibacterial activity against methicillin-resistant Staphylococcus epidermidis clinical isolate 377/09 after 18 hrs by twofold serial agar dilution technique; assay type: functional; conditions: clinical isolate 377/09, 18 h; method in brief: as §4

## S=C(Nc1ccc(Br)cc1)Nc1nc[nH]n1
[1]
  zone of inhibition at 400 µg/disc: 16 mm
[2]
  zone of inhibition at 400 µg/disc: 17 mm
[3]
  zone of inhibition at 400 µg/disc: 16 mm
[4]
  zone of inhibition at 400 µg/disc: 18 mm
[5]
  diameter of the inhibition zone (DIZ): inactive
[6]
  diameter of the inhibition zone (DIZ): inactive
[7]
  diameter of the inhibition zone (DIZ): inactive
[8]
  diameter of the inhibition zone (DIZ): inactive
[9]
  diameter of the inhibition zone (DIZ): inactive
[10]
  diameter of the inhibition zone (DIZ): inactive
[11]
  diameter of the inhibition zone (DIZ): inactive
[12]
  diameter of the inhibition zone (DIZ): inactive
[13]
  MIC: 50 µg/mL (≈ 168 µM)
[14]
  MIC: 25 µg/mL (≈ 83.8 µM)
[15]
  MIC: 25 µg/mL (≈ 83.8 µM)
[16]
  MIC: 12.5 µg/mL (≈ 41.9 µM)
[17]
  MIC: 400 µg/mL (≈ 1340 µM)
[18]
  MIC: 25 µg/mL (≈ 83.8 µM)
[19]
  MIC: 25 µg/mL (≈ 83.8 µM)
[20]
  MIC: 25 µg/mL (≈ 83.8 µM)
[21]
  MIC: 50 µg/mL (≈ 168 µM)
[22]
  MIC: 25 µg/mL (≈ 83.8 µM)
[23]
  MIC: 50 µg/mL (≈ 168 µM)
[24]
  MIC: 50 µg/mL (≈ 168 µM)
[25]
  MIC: 25 µg/mL (≈ 83.8 µM)
[26]
  MIC: 100 µg/mL (≈ 335 µM)
[27]
  MIC: 50 µg/mL (≈ 168 µM)
[28]
  MIC: 50 µg/mL (≈ 168 µM)
[29]
  MIC: 50 µg/mL (≈ 168 µM)
[30]
  MIC: 50 µg/mL (≈ 168 µM)
[31]
  MIC: 50 µg/mL (≈ 168 µM)
[32]
  MIC: 50 µg/mL (≈ 168 µM)
[33]
  MIC: 50 µg/mL (≈ 168 µM)
[34]
  MIC: 100 µg/mL (≈ 335 µM)
[35]
  MIC: 25 µg/mL (≈ 83.8 µM)
[36]
  MIC: 25 µg/mL (≈ 83.8 µM)
[37]
  MIC: 25 µg/mL (≈ 83.8 µM)
